For 1 protein, Km and Vmax results are on record in ChEMBL document CHEMBL1811872, “Tryptophan 2,3-dioxygenase (TDO) inhibitors. 3-(2-(pyridyl)ethenyl)indoles as potential anticancer immunomodulators” (J Med Chem, 2011).

Substrate in the data set: N[C@@H](Cc1c[nH]c2ccccc12)C(=O)O
As to the kind of experiment: Activity of human recombinant TDO expressed in Escherichia coli BL21 using L-tryptophan as substrate by measuring conversion of N-formylkynurenine into kynurenine per mg of protein after 30 mins by Michaelis-Menten steady state analysis. In a few lines:
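Crude extract of E. coli overexpressing recombinant human TDO (~3 μg total protein) was added to prewarmed mix: 50 mM phosphate pH 7.5, 20 mM ascorbate, 10 μM methylene blue, 500 IU/mL catalase and varied L-Trp. Run at 37 °C, stopped with TCA at 2 and 4 min, then 65 °C for 30 min. Kynurenine was read at 480 nm with Ehrlich's reagent against a kynurenine standard curve; rate taken from 2–4 min.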

B1: Tryptophan 2,3-dioxygenase (Homo sapiens), P48775 (protein)
chain: MSGCPFLGNNFGYTFKKLPVEGSEEDKSQTGVNRASKGGLIYGNYLHLEKVLNAQELQSETKGNKIHDEHLFIITHQAYELWFKQILWELDSVREIFQNGHVRDERNMLKVVSRMHRVSVILKLLVQQFSILETMTALDFNDFREYLSPASGFQSLQFRLLENKIGVLQNMRVPYNRRHYRDNFKGEENELLLKSEQEKTLLELVEAWLERTPGLEPHGFNFWGKLEKNITRGLEEEFIRIQAKEESEEKEEQVAEFQKQKEVLLSLFDEKRHEHLLSKGERRLSYRALQGALMIYFYREEPRFQVPFQLLTSLMDIDSLMTKWRYNHVCMVHRMLGSKAGTGGSSGYHYLRSTVSDRYKVFVDLFNLSTYLIPRHWIPKMNPTIHKFLYTAEYCDSSYFSSDESD
The Km is the concentration of substrate that gives half-maximal velocity. Broadly, the Vmax is the rate approached at saturating substrate. Take B1: the Km was 167 µM and the Vmax was 97 µM/s.
